Laboratory results reported in ChEMBL document CHEMBL2157981, “Synthesis of new antimicrobial pyrrolo[2,1-a]isoquinolin-3-ones” (2012).
Calls of active or inactive are those of the source. The calls are words filed in the database; no cut-off is given here.

What was measured:
Fusarium culmorum [1] = assay: Fungicidal activity against Fusarium culmorum CCM 172 at 0.2 mg/disk after 48 hrs by agar diffusion assay; assay type: functional
In short: (§1)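 Fungi were grown 7 days at 28 °C on PDA, then suspended in 0.05% Tween 80 in sterile water to about 10^6 conidia/mL. 1 mL was mixed into 15 mL PDA. After setting, four 0.5 cm paper disks impregnated with test product were added. Controls were solvent-only disks and benomyl disks, dosed per fungus. The read-out was the no-growth inhibition zone (mm), as the mean ± SE of three independent experiments.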

[2] = test system: Pectobacterium carotovorum; assay: Bactericidal activity against Erwinia carotovora CECT 225 at 0.2 mg/disk after 24 hrs by agar diffusion assay; assay type: functional
In short: (§2)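 Each bacterium, kept as 24-h cultures on solid-medium slants, was reactivated in Nutrient Broth for 24 h at 28 or 37 °C depending on species. 1 mL of this suspension was plated and overlaid with 15 mL Plate Count Agar. Once the agar solidified, five paper disks loaded with test product were applied. Plates were incubated 24 h in the dark at 28 or 37 °C by species.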

Escherichia coli [3] = assay: Bactericidal activity against Escherichia coli CECT 405 at 0.2 mg/disk after 24 hrs by agar diffusion assay; assay type: functional; in short: as §2
Aspergillus parasiticus [4] = assay: Fungicidal activity against Aspergillus parasiticus CECT 2681 at 0.2 mg/disk after 48 hrs by agar diffusion assay; assay type: functional; in short: as §1
[5] = test system: Phytophthora citrophthora; assay: Fungicidal activity against Phytophthora citrophthora CECT 2353 at 0.2 mg/disk after 48 hrs by agar diffusion assay; assay type: functional; in short: as §1
Enterococcus faecalis [6] = assay: Bactericidal activity against Enterococcus faecalis CECT 481 at 0.2 mg/disk after 24 hrs by agar diffusion assay; assay type: functional; in short: as §2
Escherichia coli [7] = assay: Bactericidal activity against Escherichia coli CECT 100 at 0.2 mg/disk after 24 hrs by agar diffusion assay; assay type: functional; in short: as §2
Geotrichum candidum [8] = assay: Fungicidal activity against Geotrichum candidum CCM 245 at 0.2 mg/disk after 48 hrs by agar diffusion assay; assay type: functional; in short: as §1
Trichoderma viride [9] = assay: Fungicidal activity against Trichoderma viride CECT 2423 at 0.2 mg/disk after 48 hrs by agar diffusion assay; assay type: functional; in short: as §1
Salmonella typhi [10] = assay: Bactericidal activity against Salmonella typhi CECT 409 at 0.2 mg/disk after 24 hrs by agar diffusion assay; assay type: functional, Salmonella enterica subsp. enterica serovar Typhi; conditions: for Activity: Salmonella enterica subsp. enterica serovar Typhi
In short: (§3)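 Bacteria from 24-h slant cultures reactivated in Nutrient Broth for 24 h at 28 or 37 °C depending on strain. 1 mL of suspension was placed in a plate and overlaid with 15 mL Plate Count Agar. After solidification, five paper disks loaded with compound were applied. Plates were incubated 24 h in the dark at 28 or 37 °C depending on strain.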

Staphylococcus aureus [11] = assay: Bactericidal activity against Staphylococcus aureus CECT 86 at 0.2 mg/disk after 24 hrs by agar diffusion assay; assay type: functional; in short: as §2
Bacillus cereus [12] = assay: Bactericidal activity against Bacillus cereus CECT 148 at 0.2 mg/disk after 24 hrs by agar diffusion assay; assay type: functional; in short: as §2
Fusarium culmorum [13] = assay: Fungicidal activity against Fusarium culmorum CCM 172 at […] after 48 hrs by agar diffusion assay; assay type: functional, organism-based; conditions: 0.4 mg/disk; in short: as §1
[14] = test system: Phytophthora citrophthora; assay: Fungicidal activity against Phytophthora citrophthora CECT 2353 at 0.4 mg/disk after 48 hrs by agar diffusion assay; assay type: functional, organism-based; in short: as §1
Aspergillus parasiticus [15] = assay: Fungicidal activity against Aspergillus parasiticus CECT 2681 at 0.4 mg/disk after 48 hrs by agar diffusion assay; assay type: functional, organism-based; in short: as §1
Geotrichum candidum [16] = assay: Fungicidal activity against Geotrichum candidum CCM 245 at 0.4 mg/disk after 48 hrs by agar diffusion assay; assay type: functional, organism-based; in short: as §1
Trichoderma viride [17] = assay: Fungicidal activity against Trichoderma viride CECT 2423 at 0.4 mg/disk after 48 hrs by agar diffusion assay; assay type: functional, organism-based; in short: as §1
[18] = test system: Pectobacterium carotovorum; assay: Bactericidal activity against Erwinia carotovora CECT 225 at 0.3 mg/disk after 24 hrs by agar diffusion assay; assay type: functional, organism-based; in short: as §2
Escherichia coli [19] = assay: Bactericidal activity against Escherichia coli CECT 405 at 0.3 mg/disk after 24 hrs by agar diffusion assay; assay type: functional, organism-based; in short: as §2
Escherichia coli [20] = assay: Bactericidal activity against Escherichia coli CECT 100 at 0.3 mg/disk after 24 hrs by agar diffusion assay; assay type: functional, organism-based; in short: as §2
Staphylococcus aureus [21] = assay: Bactericidal activity against Staphylococcus aureus CECT 86 at 0.3 mg/disk after 24 hrs by agar diffusion assay; assay type: functional, organism-based; in short: as §2
Salmonella typhi [22] = assay: Bactericidal activity against Salmonella typhi CECT 409 at 0.3 mg/disk after 24 hrs by agar diffusion assay; assay type: functional, organism-based; conditions: Salmonella enterica subsp. enterica serovar Typhi; in short: as §3
Bacillus cereus [23] = assay: Bactericidal activity against Bacillus cereus CECT 148 at 0.3 mg/disk after 24 hrs by agar diffusion assay; assay type: functional, organism-based; in short: as §2
Enterococcus faecalis [24] = assay: Bactericidal activity against Enterococcus faecalis CECT 481 at 0.3 mg/disk after 24 hrs by agar diffusion assay; assay type: functional, organism-based; in short: as §2

| Structure (SMILES) | inhibition zone (IZ) [2] | inhibition zone (IZ) (Escherichia coli [3]) | inhibition zone (IZ) (Enterococcus faecalis [6]) | inhibition zone (IZ) (Escherichia coli [7]) | inhibition zone (IZ) (Salmonella typhi [10]) | inhibition zone (IZ) (Staphylococcus aureus [11]) | inhibition zone (IZ) (Bacillus cereus [12]) | Activity (Fusarium culmorum [13]) | Activity [14] | Activity (Aspergillus parasiticus [15]) | Activity (Geotrichum candidum [16]) | Activity (Trichoderma viride [17]) | other results |
| --- | --- | --- | --- | --- | --- | --- | --- | --- | --- | --- | --- | --- | --- |
| O=C1CCC2c3ccc(OCc4ccc(F)cc4)cc3CCN12 (stereo not drawn) | 8 mm | 6.16 mm | 0 mm | 0 mm | 0 mm | 6.33 mm | 7.5 mm | – | – | – | – | – | inhibition zone (IZ) (Fusarium culmorum [1]): 10.5 mm; inhibition zone (IZ) (Aspergillus parasiticus [4]): 7.83 mm; inhibition zone (IZ) [5]: 10.66 mm; inhibition zone (IZ) (Geotrichum candidum [8]): 7 mm; inhibition zone (IZ) (Trichoderma viride [9]): 8.1 mm |
| O=C1CCC2c3ccc(OCc4ccccc4)cc3CCN12 (stereo not drawn) | 7.26 mm | 6.33 mm | 6.83 mm | 0 mm | 6 mm | 0 mm | 8.66 mm | – | – | – | – | – | inhibition zone (IZ) (Fusarium culmorum [1]): 12 mm; inhibition zone (IZ) (Aspergillus parasiticus [4]): 6.83 mm; inhibition zone (IZ) [5]: 11.33 mm; inhibition zone (IZ) (Geotrichum candidum [8]): 6.16 mm; inhibition zone (IZ) (Trichoderma viride [9]): 6 mm |
| O=C(COc1ccc2c(c1)CCN1C(=O)CCC21)Nc1ccccc1 (stereo not drawn) | 8 mm | 7.5 mm | 7.33 mm | 0 mm | – | 0 mm | 8.83 mm | – | – | – | – | – | Activity (Fusarium culmorum [1]): inactive; Activity (Aspergillus parasiticus [4]): inactive; Activity [5]: inactive; Activity (Geotrichum candidum [8]): inactive; Activity (Trichoderma viride [9]): inactive |
| O=C(COc1cc2c(cc1OCC(=O)Nc1ccccc1)C1CCC(=O)N1CC2)Nc1ccccc1 (stereo not drawn) | – | – | – | – | – | – | – | inactive | inactive | inactive | inactive | inactive | Activity [2]: inactive; Activity (Escherichia coli [3]): inactive; Activity (Enterococcus faecalis [6]): inactive; Activity (Escherichia coli [7]): inactive; Activity (Salmonella typhi [10]): inactive; Activity (Staphylococcus aureus [11]): inactive; Activity (Bacillus cereus [12]): inactive |
| COc1cc2c(cc1OC)C1CCC(=O)N1CC2 (stereo not drawn) | – | – | – | – | – | – | – | inactive | inactive | inactive | inactive | inactive | Activity [18]: Active; Activity (Escherichia coli [19]): Active; Activity (Escherichia coli [20]): Active; Activity (Staphylococcus aureus [21]): Active; Activity (Salmonella typhi [22]): Active; Activity (Bacillus cereus [23]): Active; Activity (Enterococcus faecalis [24]): Active |
| O=C1CCC2c3ccc(O)cc3CCN12 (stereo not drawn) | 0 mm | 0 mm | 0 mm | 0 mm | 0 mm | 0 mm | 7.5 mm | – | – | – | – | – | Activity (Fusarium culmorum [1]): inactive; Activity (Aspergillus parasiticus [4]): inactive; Activity [5]: inactive; Activity (Geotrichum candidum [8]): inactive; Activity (Trichoderma viride [9]): inactive |
| CCNC(=O)Oc1cc2c(cc1Cl)CCN1C(=O)CCC21 (stereo not drawn) | – | – | – | – | – | – | – | inactive | inactive | inactive | inactive | inactive | Activity [2]: inactive; Activity (Escherichia coli [3]): inactive; Activity (Enterococcus faecalis [6]): inactive; Activity (Escherichia coli [7]): inactive; Activity (Salmonella typhi [10]): inactive; Activity (Staphylococcus aureus [11]): inactive; Activity (Bacillus cereus [12]): inactive |
